Results pooled from the literature.
Medium: plasma
Route: oral

Structure (SMILES) | test system | setting | Vd/F
COc1cc(C(=O)NC2CCN(C)CC2)c(F)cc1Nc1ncc(C(F)(F)F)c(Oc2cccc3c2C(=O)N(C)C3)n1 | human | 50 mg, single dose, patients | 581 L
CC(C)(Sc1ccncc1-c1ccc(C#N)c2ccccc12)C(=O)O | male human | 2 mg, single dose, fasted, healthy volunteers | 394 L
COC(=O)N[C@@H](C)CNc1nccc(-c2cn(C(C)C)nc2-c2cc(Cl)cc(NS(C)(=O)=O)c2F)n1 | human | 50 mg, single dose | 260 L
COc1ccc([C@@H]2CN(C(=O)[C@@H](O)CO)C[C@@]2(C)[C@@H](C)O)cc1OC1CN(c2ccc(C)cn2)C1 | human | 0.5 mg, single dose, healthy volunteers | 40.7 L
CC(C)(C)OC[C@@H]1C(=O)NCCN1C(=O)C[C@H](N)Cc1cc(F)c(F)cc1F | male human | 5 mg, multiple doses, steady state | 1960 L
Cc1cc(Nc2cc(N3CCN(C)CC3)nc(/C=C/c3ccccc3)n2)n[nH]1 | human | 200 mg/m², patients | 2280 L
C[C@@]1(c2cc(NC(=O)c3ccc(C#N)cn3)ccc2F)C=CSC(N)=N1 | human | 3 mg, single dose | 235 L
CO[C@H]1CC[C@H](N2C(=O)CNc3ncc(-c4ccc(C(C)(C)O)nc4)nc32)CC1 | human | 15 mg, patients | 192 L
c1cnc2ccc(Nc3nc(NC4CC4)c4nc[nH]c4n3)cc2c1 | human | 50 mg/m², patients | 597 L
